Measurements published in ChEMBL document CHEMBL1129793, “Quantitative structure-activity relationships for the in vitro antimycobacterial activity of pyrazinoic acid esters” (J Med Chem, 1996).

Key:
Mycobacterium avium [1] = assay: In vitro activity against Mycobacterium avium (MAC-101); assay type: functional
In short: (§1)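 Broth macrodilution MIC. Cultures were grown in modified Middlebrook 7H10 broth (agar and malachite green omitted) with 10% OADC and 0.05% Tween 80, shaken at 37 °C for 3 days, then diluted in 7H10 broth to 1 Klett unit/mL. Test agents were dissolved in water or DMSO and filter-sterilised, then serially diluted 2-fold in 7H10 broth at pH 5.8. Tubes were shaken at 37 °C for 7–10 days, with a drug-free control. MIC was the lowest concentration with no visible turbidity, expressed in mmol/L.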

[2] = t1/2 (min) in equine serum; assay type: ADME, organism-based, Equus caballus; settings: horse
In short: (§2)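 Ester from a 1 mg/mL stock was mixed with 5% aqueous equine serum in 0.01 M KH2PO4, pH 7.2. Aliquots were taken at 0, 5, 10, 15, 30, 60 and 120 min and quenched with an equal volume of acetonitrile, then filtered. Remaining ester was measured by isocratic reverse-phase HPLC (80% acetonitrile/20% 0.1 M sodium acetate, pH 5.0), with UV detection at 265 nm against a standard curve. Half-life is the time to 50% conversion to the acid.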

[3] = tested on: Mycobacterium tuberculosis; assay: In vitro activity against Mycobacterium tuberculosis (ATCC 35828); assay type: functional; in short: as §1
Mycobacterium avium [4] = assay: In vitro activity against Mycobacterium avium (ATCC49601); assay type: functional; in short: as §1
[5] = tested on: Mycobacterium tuberculosis; assay: In vitro activity against Mycobacterium tuberculosis (ATCC 27294); assay type: functional; in short: as §1
Mycobacterium kansasii [6] = assay: In vitro activity against Mycobacterium kansasii (SWK); assay type: functional; in short: as §1
[7] = tested on: Mycobacterium tuberculosis; assay: In vitro activity against Mycobacterium tuberculosis (ATCC 35801); assay type: functional; in short: as §1
[8] = Partition coefficient (logP); assay type: physicochemical; settings: octanol/water
[9] = T1/2 in equine serum; assay type: ADME, organism-based, Equus caballus; settings: horse
In short: as §2, with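 “7.2.” for “7.2. Aliquots were taken at 0, 5, 10, 15, 30, 60 and 120 min and quenched with an equal volume of acetonitrile, then filtered.”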

Mycobacterium avium [10] = assay: In vitro activity against Mycobacterium avium (ATCC 49601).; assay type: functional; in short: as §1
Mycobacterium avium [11] = assay: In vitro activity against Mycobacterium avium (MAC-101).; assay type: functional; in short: as §1
Mycobacterium kansasii [12] = assay: in vitro activity against Mycobacterium kansasii (SWK).; assay type: functional
In short: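 M. kansasii clinical isolate SWK was grown 3 days at 37 °C with shaking in modified Middlebrook 7H10 broth with 10% OADC and 0.05% Tween 80, then diluted. It was tested in serial 2-fold dilutions in 7H10 broth at pH 5.8, shaken at 37 °C for 7–10 days, with a drug-free control. MIC was the lowest concentration giving no visible turbidity, expressed in mmol/L.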

SMILES	Log 1/MMIC (Mycobacterium avium [1])	half-life [2] [min]	Log 1/MMIC [3]	Log 1/MMIC (Mycobacterium avium [4])	Log 1/MMIC [5]	Log 1/MMIC (Mycobacterium kansasii [6])	Log 1/MMIC [7]	logP [8]	half-life [9] [min]	Log 1/MMIC (Mycobacterium avium [10])	Log 1/MMIC (Mycobacterium avium [11])	Log 1/MMIC (Mycobacterium kansasii [12])
CCCCCCC(C)OC(=O)c1cnc(F)cn1 (stereo unspecified)	0.9	6.9	1.803	0.599	2.104	3.928	1.803	3.23				
CCCCCCOC(=O)c1cnc(F)cn1	0.548	2.8		0.548		1.452	1.753	2.96				
CCCOC(=O)c1cnc(C)cn1	0.45	124		0.45	1.955	1.353	1.654	1.15				
CCCCCCCOC(=O)c1cnc(C)cn1			2.373		2.675		2.976	3.35	3.2	0.868	0.868	1.771
CCC(C)OC(=O)c1cnccn1 (stereo unspecified)	-0.152	41.1		-0.755	1.353	1.052		1.05				
COC(=O)c1cnccn1	-0.268	470		-0.268	1.237	0.334	0.936					
COC(=O)c1cnc(I)cn1			1.218		1.218		1.218	0.91	200	0.013	0.013	1.519
CCCCCCCCC(C)OC(=O)c1cnc(Cl)cn1 (stereo unspecified)			3.998		3.697		2.776	4.75	23.7	0.97	0.97	3.378
COC(=O)c1cnc(C)cn1	-0.226	1200	0.978	-0.226	0.978	0.677	1.279	0.15				
O=C(OCc1ccccc1)c1cnccn1	0.525	4.3	2.03	0.525		2.331		1.49				
CCCCCCCCCOC(=O)c1cnc(Cl)cn1			3.977		3.977		2.455	4.98	2.3	1.25	0.949	3.358
COC(=O)c1cnc(F)cn1	0.387	222		0.387	1.591	1.29		0.27				
CC(C)COC(=O)c1cnccn1	-0.152	207	1.654	-0.152	1.955	1.052	1.654	1.07				
CCCCCC(CC)OC(=O)c1cnc(C)cn1 (stereo unspecified)	0.592	1	1.495	0.592	1.194	1.796	2.7	3.72				
COC(=O)c1cnc(OC)cn1	-0.183	300		-0.183		0.42		0.74				
